Hits are enriched below; roughly 3.5% of the tested compounds scored in any of these assays.
MrgX1 antagonist: antagonists of human MrgX1 receptor; Q96LB2; MRGX1-HEK293 calcium flux, Fluo-4, BAM8-22 antagonism; active compounds read low; B-score at 10 µM; 310,000 tested, 1.3% active;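 active = calcium-response B-score plate-corrected more than 3 library SD below zero, starting fluorescence within 5 deviations, no agonist response on first addition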;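 note: peak minus trough fluorescence over baseline after final BAM8-22 challenge near maximal dose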
Target sequence (Q96LB2 whole entry, looked up): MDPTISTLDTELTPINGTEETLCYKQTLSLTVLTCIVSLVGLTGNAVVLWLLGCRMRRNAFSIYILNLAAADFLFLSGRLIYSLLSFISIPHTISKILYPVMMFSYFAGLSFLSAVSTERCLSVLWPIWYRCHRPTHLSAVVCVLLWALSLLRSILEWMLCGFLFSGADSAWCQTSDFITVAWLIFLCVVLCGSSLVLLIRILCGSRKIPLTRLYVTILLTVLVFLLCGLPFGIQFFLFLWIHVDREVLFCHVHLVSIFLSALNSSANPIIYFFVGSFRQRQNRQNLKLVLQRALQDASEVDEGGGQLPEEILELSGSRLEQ
MrgX1 agonist: activates human MrgX1 receptor signaling. Q96LB2. MrgX1-HEK293 cells, Fluo-4 calcium fluorescence, agonist mode; active compounds read high. B-score at 10 µM. 310,000 tested, 0.44% active. AID 588627;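 active = calcium response B-score plate-corrected fluorescence ratio at least 3 library SD, with starting fluorescence B-score inside 5 SD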
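Test system: HEK293 cells stably expressing human MrgX1 receptor; amount: 15,000 cells per well; doses: compound delivered in addition one of three; times: overnight plating before 1 h dye loading; detection: Fluo-4 NW calcium-flux fluorescence, kinetic read; read-out basis: B-scored fluorescence response ratio; controls: positive and negative controls per plate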
RGS4 pot: potentiators or activators of RGS4 | AID 463111 | B-score at 10 µM | 310,000 tested, 0.92% active | HEK293 M3R/inducible RGS4, carbachol calcium flux Fluo4; active compounds read low;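 active = B-score of the integrated calcium signal more than 4 SD below the library mean, with starting fluorescence not abnormally high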;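 note: negative B-score means reduced calcium response which marks RGS4 activation or potentiation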
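test system = M3R-expressing HEK293 line, RGS4 induced by doxycycline | probe or stimulus = carbachol at ECmax as muscarinic agonist stimulus | timing = dye loading 30 min 37 °C, buffer rest 30 min RT | signal = calcium dye Fluo4 fluorescence | evaluation = B score from integrated fluorescence ratio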
MrgX1 PAM: allosterically activates human MrgX1 receptor signaling; AID 588675; 310,000 tested, 0.63% active; MrgX1-HEK293, Fluo-4 calcium flux, FDSS; active compounds read high; B-score at 10 µM; Q96LB2;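 active = plate-corrected calcium response at least 3 library SD above typical, normal starting fluorescence, not activating the receptor alone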;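 note: compound read alongside a low EC10 to EC30 dose of BAM8-22 agonist; peak minus trough fluorescence over baseline measured at the second addition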
RGS4 inh: human RGS4 inhibition; P49798; B-score at 10 µM; HEK293 M3R/RGS4 inducible, Fluo-4 calcium flux; active compounds read high; triggered by carbachol at its EC20; 310,000 tested, 0.45% active;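 active = B-score, a plate-corrected calcium signal, over three deviations above library mean, with baseline fluorescence within five deviations of library mean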;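 note: RGS4 expression induced by doxycycline in cells with stable M3 receptor; B-score is computed from the integrated fluorescence ratio over baseline after carbachol; higher B-score means a larger calcium signal and so more RGS4 inhibition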
Target sequence (P49798 whole entry, looked up): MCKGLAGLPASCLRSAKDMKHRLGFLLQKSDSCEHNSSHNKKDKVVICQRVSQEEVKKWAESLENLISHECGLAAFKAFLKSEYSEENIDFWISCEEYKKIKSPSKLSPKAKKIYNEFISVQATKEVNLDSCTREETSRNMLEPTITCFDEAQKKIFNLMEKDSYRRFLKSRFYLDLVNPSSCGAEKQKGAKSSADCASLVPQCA
* = called active by the depositor; i = inactive; nt = no result given.

SMILES	MrgX1 antagonist	MrgX1 agonist	RGS4 pot	MrgX1 PAM	RGS4 inh
NS(=O)(=O)c1ccc(CCNCc2cc(Br)ccc2OCc2ccccc2F)cc1	-4.7*	i	i	i	i
CCN1CCN(C(=O)c2ccc(NS(=O)(=O)c3ccccc3)cc2)CC1	i	i	i	i	i
Cc1ccc(S(=O)(=O)N2[C@@H](c3ccccc3F)C(C(=O)O)=CC[C@H]2c2cccc(Cl)c2)cc1	i	i	nt	11*	nt
CC(=O)Nc1ccc(/C=N\NC(=O)CNS(=O)(=O)c2ccc([N+](=O)[O-])cc2)cc1	i	i	i	i	i
O=C(COC(=O)C1CC(O)CN1C(=O)Oc1ccccc1)c1ccc(Br)cc1 (centres undefined)	i	i	i	i	i
COCCN1CC(C(=O)NCc2ncccc2C)CCC1=O (centres undefined)	i	i	i	i	i
Nc1[nH]c2cc([N+](=O)[O-])ccc2c1-c1ccccn1	-7.6*	i	i	i	i
NCCC(=O)N1c2ccccc2Sc2ccccc21	i	i	i	i	i
O=[N+]([O-])c1ccc(Nc2nc(N/N=C\c3ccc4c(c3)OCO4)nc(N3CCCCC3)n2)cc1	-4.5*	i	i	i	i
O=C(Cn1cnc([N+](=O)[O-])c1)c1ccc(F)cc1	i	i	i	11*	i
COc1cc(/C=C2/CC/C(=C/c3ccc(O)c(OC)c3)C2=O)ccc1O	i	58*	i	i	i
COc1ccc2c(c1)cc(C(=O)N[C@@H](CCSC)C(=O)N1CCC(C(=O)O)CC1)n2C	i	i	i	i	i
COc1ccccc1-n1cnnc1SCc1csc(-c2ccccc2)n1	i	i	nt	i	nt
COc1ccc(C2=CC(=O)CC(c3ccc(F)cc3)C2)cn1 (centres undefined)	i	i	i	10*	i
CCOc1ccc(NCc2cccn2-c2nnc(N3CCC(C(=O)NCCCN4CCCCC4)CC3)s2)cc1	i	i	-9*	i	i
COc1cccc(/C=N/Nc2nc(N3CCCC3)nc(N3CCCC3)n2)c1O	i	i	-7.7*	i	i
O=Cc1ccc(Oc2ccc(F)cc2)nc1	-4.5*	i	i	i	i
CCOC(=O)c1c(S(=O)(=O)NCCCc2ccco2)c(C)n(C)c1C	i	i	i	i	i
COc1cc(F)c(C(=O)NC(C)(C)CO)cc1OC	i	i	i	i	i
O=[N+]([O-])c1ccc(N2CCN(Cc3ccccc3)CC2)s1	-5*	i	i	i	i
COc1ccccc1NC(=O)c1csc2c1CCCC2	i	i	i	i	i
Cc1onc(-c2c(F)cccc2Cl)c1C(=O)NCc1ccc2c(c1)OCO2	i	i	-7.4*	i	i
C/C(=N/NC(=O)c1ccccc1O)c1ccc(N2C(=O)C3CCCCC3C2=O)cc1 (centres undefined)	-8*	i	i	i	i
Cc1ccc(-n2c(CSc3nc(C)cc(C)n3)nnc2SCC(=O)NCc2ccco2)cc1	-6.6*	i	i	i	i
COc1ccc(N=C2S/C(=C\c3ccc(Cl)c([N+](=O)[O-])c3)C(=O)N2CCN(C)C)cc1	i	i	i	i	13*
SMILES	MrgX1 antagonist	MrgX1 agonist	RGS4 pot	MrgX1 PAM	RGS4 inh
CCCCn1nc(CC(=O)NCCN(CC)CC)c2ccccc2c1=O	i	i	i	i	i
COc1ccc(N(CC(=O)Nc2cc(C)ccc2C)S(=O)(=O)c2ccccc2[N+](=O)[O-])c(OC)c1	i	i	i	i	i
COc1ccccc1-c1noc2ncnc(Nc3cccc(C)c3C)c12	i	i	i	i	i
Cc1nnc(SCc2ccccc2CSc2nnc(C)s2)s1	i	i	i	i	i
COc1cccc(CNC(=O)C2CCN(S(=O)(=O)c3ccc4c(c3)CC(C)N4C(C)=O)CC2)c1 (centres undefined)	i	i	i	i	i
N#C/C(=C/c1ccc(N2CCCCCC2)o1)c1ccc(F)cc1	i	i	i	18*	i
CN(c1ccccc1)P(=O)(N(C)c1ccccc1)N(C)c1ccccc1	i	i	-11*	i	i
CCNCCC(=O)N1c2ccccc2Sc2ccc(C(F)(F)F)cc21	i	31*	-7.9*	i	i
O=C(NN1C(=O)C2C(c3ccccc3)C=CC(c3ccccc3)C2C1=O)c1ccncc1 (centres undefined)	i	28*	i	i	i
C=CCNC(=O)CC(=O)N/N=C/c1cccc(C)c1	-4.6*	i	i	i	i
Cc1ccc(NC(=O)c2cc3cc(OC(F)(F)F)ccc3[nH]2)cc1	i	i	i	i	i
COc1ccc(-c2nn(-c3ccccc3)cc2/C=C2/SC(=S)N(CCC(=O)O)C2=O)c(C)c1	i	i	-7.7*	i	i
O=C(CSc1ccc(-c2cccc([N+](=O)[O-])c2)nn1)NC1CCCC1	i	i	i	i	i
COc1ccc2cc(C3(C)NC(=O)N(CC(=O)NCC(F)(F)F)C3=O)ccc2c1 (centres undefined)	i	i	i	i	i
O=C(O)CC1SC(N/N=C/c2ccc(Br)cc2)NC1=O (centres undefined)	-5.7*	i	i	i	i
Cc1cccc(NC(=O)CN2C(=O)S/C(=C\C(=O)Nc3ccc(Cl)cc3)C2=O)c1	-5.7*	i	i	i	i
Cc1ccc(O)c(C2=NOC(O)(C(F)(F)F)C2)c1 (centres undefined)	i	i	i	i	i
COCc1cc(Sc2cccc(Cl)c2Cl)nc(-c2ccccc2)n1	i	i	i	8*	i
CCCn1c(SCC(=O)NCc2ccc(OC)cc2)n[nH]c1=O	i	i	i	i	i
CCC(=O)N1CCc2nc(-c3ccccc3)sc2C1	i	i	i	i	i
Nc1nc(Nc2cccc(Cl)c2)nc(NCCO)c1[N+](=O)[O-]	i	i	i	i	i
CN1CCN(C(=O)CCN2C(=O)/C(=C/c3cccc(Br)c3)SC2=S)CC1	i	i	i	i	i
O=C(N/N=C/c1ccc2c(c1)OCO2)c1ccc(COc2cccc3cccnc23)cc1	i	i	i	i	i
O=C(NCCCNC(=O)c1ccccc1F)c1ccco1	i	i	i	i	i
O=C(COc1ccc(Cl)cc1)NCc1nnc(SCC(=O)NC2CCCC2)o1	-6.4*	i	i	i	i

Source: PubChem (Johns Hopkins Ion Channel Center)
